# Shown are actives, neighbours in structure and some others; about 5.8% of the full set was active somewhere.
# Rev-RRE block – disrupts HIV-1 Rev binding to RRE RNA. P05866. hit rate 0.79% among 97,000. Rev peptide-RRE RNA binding, FRET. inhibition, % at 8 µM. AID 704;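 active means inhibition above the screen-wide mean plus 3 SD, cut at about 35% in these data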;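 further: 0% = median DMSO wells and 100% = median Neomycin B control wells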
# Target sequence (P05866 whole entry, looked up): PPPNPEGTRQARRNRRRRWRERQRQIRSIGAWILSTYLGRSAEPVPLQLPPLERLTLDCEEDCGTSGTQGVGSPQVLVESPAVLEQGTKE
#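 Probe or stimulus: fluorescein-Rev peptide as binding partner; assay system: Cy5-tagged RRE RNA duplex with fluorescein-tagged Rev peptide; timing: 5 min compound–RNA preincubation, then 15 min with peptide, 25 °C; medium: HEPES pH 7.5 buffer with KCl, MgCl2, NaCl and EDTA; signal: fluorescein-to-Cy5 FRET, 480 nm excitation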
# PTK2B oligo ant – Pyk2 (human) oligomerization antagonism; Q14289; Q293 cells, Pyk2 FERM NanoBiT luminescence; active compounds read low; z-score (the deposit names both 25 µM and 10 µM); hit rate 0.83% among 99,000;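 active means Z-score of -3 or lower, scaled per plate to the spread of control and sample wells; inactive means z-score above -3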;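 further: negative z-score means lost luminescence so less FERM oligomerization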
# PLK1 kinase inh – PLK1 (human) kinase inhibition | inhibition, % at 10 µM | recombinant PLK1 kinase, TR-FRET peptide phosphorylation | P53350 | hit rate 0.53% among 97,000;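 active means inhibition of 50% or more in the single-concentration screen; inactive means inhibition below 50%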;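 further: 0% = DMSO max control and 100% = H-89 dihydrochloride min control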
# Plk1 PBD FP – blocks phosphopeptide binding to human Plk1 polo box domain | AID 693 | inhibition, %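 (tested at about 20 µM)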 | Plk1 PBD phosphopeptide binding, fluorescence polarization | hit rate 0.13% among 97,000; in the data active means inhibition above about 34%, passing the limit was not always enough
# Cav32 inh – human Cav3.2 channel inhibition, primary screen | O95180 | Cav3.2-expressing cells, Fluo-4 calcium fluorescence FDSS; active compounds read low | B-score at 10 µM | hit rate 4% among 100,000;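 active means single-dose well whose peak fluorescence ratio is a statistical outlier from its plate by either plate-standardised score or position-corrected B-score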
# FAK blocker – blocks human focal adhesion kinase activity; Q05397; biochemical FAK kinase activity assay; inhibition, %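 (tested at 7 µM)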; hit rate 0.84% among 97,000; in the data active means inhibition above about 19%;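 further: 0% = DMSO and 100% = reference compound high control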
# An asterisk follows results filed as active; · = no result shown; [ ] = remark or other dose.
SMILES,Rev-RRE block,PTK2B oligo ant,PLK1 kinase inh,Plk1 PBD FP,Cav32 inh,FAK blocker
Cc1nn(-c2ccc(F)cc2)c2nc(N)c(C#N)c(-c3cccs3)c12,23,-2.7,-10,28,0.25,-1
Cc1ccccc1-n1c(SCc2c(C)noc2C)nnc1-c1cccnc1,55*,0.29,-19,0,-0.9,1
O=C(CSCc1ccc(Cl)cc1)N/N=C/c1ccc(OCC(=O)Nc2ccccc2)cc1,7,0.44,-1,-13,0.18,13
O=S(=O)(c1ccc(Oc2ccc(Cl)cc2)c(S(=O)(=O)N2CCCCC2)c1)N1CCCCC1,6,0.7,-11,30,-3.5*,0
CCCCOc1[nH]c2nc(-c3ccco3)n(Cc3ccco3)c(=N)c2c1C#N,55*,0.12,-12,6,·,3
O=C1COc2ccc(C(=O)CSc3nnc(-c4cccs4)n3Cc3ccccc3)cc2N1,1,-0.23,6,-20,-2.2,4
O=C1CC(C(=O)N2CCOCC2)C2(CCCCC2)O1 (stereo unspecified),4,1.7,-8,-21,0.044,3
CCN(CC)C(=O)C1CCCN(c2ccc([N+](=O)[O-])cc2/C=N/NC(=O)c2cccc(Br)c2)C1 (stereo unspecified),3,-0.39,-5,-7,-7.2*,14
S=C1COC(c2ccccc2)N1c1ccccc1 (stereo unspecified),2,0.44,-5,12,0.23,-2
Cc1ccccc1-c1nc(CN2CCC(C(=O)NCc3cccnc3)CC2)c(C)o1,7,0.58,-14,-17,2.2,0
CCOC(=O)Cn1nnnc1C(CC)N(Cc1cccs1)Cc1cc2ccc(OC)cc2[nH]c1=O (stereo unspecified),2,0.75,1,-14,-3.7*,-2
Cc1ccc(C)c(NC(=S)NNC(=O)c2csc3c2CCCC3)c1,3,0.4,-8,-3,-5.3*,-1
CCOc1ccc(NC(=O)CN2CCN(CC(=O)Nc3ccc(Cl)c(C(F)(F)F)c3)CC2)cc1,19,-0.53,1,-14,-6.2*,-1
Cc1ccc(NC(=O)N(Cc2ccco2)C(C)c2ccco2)cc1C (stereo unspecified),6,-0.52,-15,7,-4.6*,-2
CC1CCCCN1C(=O)Cn1nnc(-c2cccnc2)n1 (stereo unspecified),38*,-0.21,-9,0,0.98,4
COc1ccc2cc3cc(C(=O)NCc4ccccn4)oc3nc2c1,2,0.4,-13,-11,0.4,0
Cc1cc(C)n(Cc2ccc(Cl)cc2Cl)c(=O)c1S(=O)(=O)c1ccccc1,16,-0.75,-10,-6,-4.3*,-1
O=C1CN(C(=O)COc2ccccc2)CCN1,4,·,61*,-4,1.1,5
CCNc1nc(CC)nc2c1oc1ccccc12,1,-0.26,4,-9,-0.0054,5
Cc1nonc1OCC(C)(COc1nonc1C)NC(=O)c1ccc(Cl)cc1,21,-0.02,-15,2,-4.2*,-2
O=C(COc1ccc(S(=O)(=O)NC2CCCCC2)cc1Cl)N1CCN(c2ccccc2)CC1,6,0.2,-11,-8,-3.3,0
CCNc1nc(NCC)n2c(SC(C(=O)Nc3cc(C)ccc3OC)c3ccccc3)nnc2n1 (stereo unspecified),·,-2.2,·,·,·,·
CN(C)c1ccnc(-n2cccc2/C=N/OCc2ccc(F)cc2Cl)c1C#N,25,-0.84,-12,-9,-5.4*,1
O=C(NC(=S)NNC(=O)c1ccccc1[N+](=O)[O-])c1ccccc1,6,0.95,-4,-14,-8.4*,0
CCOC(=O)c1oc2cc(O)ccc2c(=O)c1-c1ccccc1OC,-3,-0.74,-1,11,0.42,2
SMILES,Rev-RRE block,PTK2B oligo ant,PLK1 kinase inh,Plk1 PBD FP,Cav32 inh,FAK blocker
COC(=O)C1=C(C)N=C2SC(C)C(=O)N2C1c1cccc(F)c1 (stereo unspecified),3,-3.6*,-3,5,-4.6*,-3
Brc1ccc(CSc2nnc(-c3ccccn3)n2Cc2ccco2)cc1,9,-1.5,8,5,-5.1*,4
CCOc1ccccc1NC(=O)C1CCCN(S(=O)(=O)c2ccc(OC)c(C)c2)C1 (stereo unspecified),12,-0.63,-16,-1,-4.6*,-2
O=C(NC1CCN(Cc2ccccc2)CC1)C1COc2ccccc2O1 (stereo unspecified),6,0.82,-6,12,0.028,-2
CN(C)C(=O)CSc1nnc([C@H](Cc2c[nH]c3ccccc23)NC(=O)OC(C)(C)C)o1,·,-0.3,·,·,0.51,·
O=C(O)C1(P(=O)(c2ccccc2)c2ccccc2)CCC1,·,-0.11,·,·,0.34,·
Cc1cc(C(=O)Cn2nnc3ccccc3c2=O)c(C)n1Cc1cccs1,1,0.34,-8,3,-3.5*,-1
Cc1ccc(C)c(C(=O)NCc2ccncc2)c1,7,-0.2,-7,-8,0.4,-2
CCn1c(SCC(=O)Nc2nc(C)cs2)nnc1-c1ccoc1C,3,-0.8,11,5,0.034,-1
O=c1[nH]c(Nc2nc3ccccc3o2)nc2c1CCCC2,12,-3.3*,-7,9,1.1,0
O/N=C/c1ccccc1OCc1ccccc1Cl,2,-1.2,-3,-5,-1.4,3
O=C(NCc1ccccc1)N(Cc1nc2ccccc2c(=O)[nH]1)C1CCCC1,4,0.54,-12,11,0.62,4
COc1ccc(NC(=O)CSc2nnc(C3CCCCC3)n2-c2ccccc2)cc1,8,-0.89,-13,-24,-6.1*,1
Cc1ccc(NCc2nnc(SCC(=O)Nc3ccccc3)n2CC2CCCO2)c(C)c1 (stereo unspecified),1,-1,-2,-5,-4.5*,-4
O=C1CCCC2=C1C(O)(C(F)(F)F)C(=O)N2Cc1ccccc1 (stereo unspecified),6,-0.15,-14,-15,0.045,7
CC(=O)C1=C(C)NC(SCC(=O)c2cc(Cl)ccc2Cl)=C(C#N)C1c1ccco1 (stereo unspecified),13,-1.1,-6,-11,-3.7*,6
CC(C)CCNC(=O)Cn1c2c(c(-c3ccccc3Cl)cc1=O)CCC2,5,·,-15,0,-1.6,1
CCOC(=O)C1=C(CSc2nc(-c3ccccc3)ccc2C#N)OC(N)=C(C#N)C1c1ccccc1 (stereo unspecified),27,-0.46,-7,-9,·,1
Cc1ccccc1C(=O)Nc1nc2n(n1)C(c1ccccc1)CC(=O)N2 (stereo unspecified),9,-0.26,-8,19,-0.39,1
Cc1ccc(-n2ncc(C(=O)NCc3ccc4c(c3)OCO4)c2NC(=O)c2ccco2)cc1C,9,-1.4,-10,-8,-6.2*,4
COCCNc1nc(-c2cc(-c3ccc(Cl)cc3)on2)cc(C(C)C)n1,·,·,·,·,0.68,·
CC1=C(C(=O)OCc2ccc3c(c2)OCO3)C(c2ccccc2)NC(=O)N1 (stereo unspecified),4,-3.4*,-9,-11,-3.6,2
COc1ccc(S(=O)(=O)N2CCC(C(=O)N3CCc4ccccc4C3)CC2)cc1Cl,12,-0.7,-10,12,-4.6*,2
C/C=C(/C)C(=O)OC1c2c(ccc3ccc(=O)oc23)OC(C)(C)C1OC(=O)/C(C)=C\C (stereo unspecified),·,·,·,·,-5.1*,·

# Source: PubChem BioAssay (several laboratories)
